# Laboratory results taken from ChEMBL document CHEMBL4028879, “Structure-Activity Relationship Studies of Pyrimido[5,4-b]indoles as Selective Toll-Like Receptor 4 Ligands” (J Med Chem, 2017).
# Tested on: not listed separately
# Assay: Cytotoxicity against C57BL/6 mouse primary BMDC assessed as cell viability at 5 uM after 18 hrs by MTT assay relative to control
# Format: cell-based
# Settings: primary BMDC (bone marrow-derived dendritic cells), read-out: Activity
row,SMILES,"viability at 18 h, 5 µM [%]"
1,Cn1c2ccccc2c2nc(S(=O)(=O)CC(=O)NC3CCCCC3)n(-c3ccccc3)c(=O)c21,50
2,Cn1ccc2nc(SCC(=O)NC3CCCCC3)n(-c3ccccc3)c(=O)c21,117
3,Cn1c2ccc(C#C[Si](C)(C)C)cc2c2nc(SCC(=O)NC3CCCCC3)n(-c3ccccc3)c(=O)c21,73
4,C#Cc1ccc2c(c1)c1nc(SCC(=O)NC3CCCCC3)n(-c3ccccc3)c(=O)c1n2C,81
5,O=C(CCSc1nc2c([nH]c3ccccc32)c(=O)n1-c1ccccc1)NC1CCCCC1,58
6,Cn1c2cc(Br)ccc2c2nc(SCC(=O)NC3CCCCC3)n(-c3ccccc3)c(=O)c21,93
7,Cn1c2c(c3nc(SCC(=O)NC4CCCCC4)n(-c4ccccc4)c(=O)c31)CCCC2,106
8,Cn1c2cc(C#N)ccc2c2nc(SCC(=O)NC3CCCCC3)n(-c3ccccc3)c(=O)c21,65
9,Cc1c(C)n(C)c2c(=O)n(-c3ccccc3)c(SCC(=O)NC3CCCCC3)nc12,100
10,O=C(CCCSc1nc2c([nH]c3ccccc32)c(=O)n1-c1ccccc1)NC1CCCCC1,70
11,Cn1c2ccccc2c2nc(OCC(=O)NC3CCCCC3)n(-c3ccccc3)c(=O)c21,58
12,Cn1c2ccc(Br)cc2c2nc(SCC(=O)NC3CCCCC3)n(-c3ccccc3)c(=O)c21,63
13,Cn1c2ccccc2c2nc(NCC(=O)NC3CCCCC3)n(-c3ccccc3)c(=O)c21,113
14,Cn1c2ccc(-c3cccc4ccccc34)cc2c2nc(SCC(=O)NC3CCCCC3)n(-c3ccccc3)c(=O)c21,102

# Target: T1, Toll-like receptor 4 (Mus musculus) (UniProt Q9QUK6)
# T1 sequence (whole entry): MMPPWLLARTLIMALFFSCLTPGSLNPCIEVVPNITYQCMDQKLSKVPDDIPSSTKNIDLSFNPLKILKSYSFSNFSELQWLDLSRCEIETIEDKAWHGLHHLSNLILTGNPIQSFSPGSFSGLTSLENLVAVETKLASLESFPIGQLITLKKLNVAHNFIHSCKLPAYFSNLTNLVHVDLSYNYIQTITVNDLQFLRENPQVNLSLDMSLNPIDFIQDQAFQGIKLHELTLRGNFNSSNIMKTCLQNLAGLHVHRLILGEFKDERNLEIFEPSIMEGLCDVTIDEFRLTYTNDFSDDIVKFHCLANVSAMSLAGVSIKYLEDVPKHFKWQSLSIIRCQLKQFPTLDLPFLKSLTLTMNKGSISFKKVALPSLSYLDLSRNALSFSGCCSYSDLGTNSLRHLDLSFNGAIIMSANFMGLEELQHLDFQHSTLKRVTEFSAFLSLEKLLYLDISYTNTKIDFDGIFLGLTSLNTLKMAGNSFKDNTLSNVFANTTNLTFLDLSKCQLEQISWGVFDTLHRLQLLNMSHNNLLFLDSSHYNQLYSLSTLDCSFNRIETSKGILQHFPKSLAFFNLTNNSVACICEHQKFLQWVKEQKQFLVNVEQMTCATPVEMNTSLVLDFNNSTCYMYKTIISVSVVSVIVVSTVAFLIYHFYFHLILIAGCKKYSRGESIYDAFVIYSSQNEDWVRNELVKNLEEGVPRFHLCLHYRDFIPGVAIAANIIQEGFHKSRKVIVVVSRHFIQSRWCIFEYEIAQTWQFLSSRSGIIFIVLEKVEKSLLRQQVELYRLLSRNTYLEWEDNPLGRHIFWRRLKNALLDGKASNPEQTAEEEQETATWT
# Assay: Agonist activity at TLR4 in C57BL/6 mouse primary BMDC assessed as induction of IL-6 release at 5 uM after 18 hrs by ELISA relative to N-cyclohexyl-2-(5-methyl-4-oxo-3-phenyl-4,5-dihydro-3H-pyrimido[5,4-b]indol-2-ylthio)acetamide
# Settings: not given
row,SMILES,Activity [%]
1,Cn1c2c(c3nc(SCC(=O)NC4CCCCC4)n(-c4ccccc4)c(=O)c31)CCCC2,65
2,Cn1c2cc(C#N)ccc2c2nc(SCC(=O)NC3CCCCC3)n(-c3ccccc3)c(=O)c21,3
3,Cc1c(C)n(C)c2c(=O)n(-c3ccccc3)c(SCC(=O)NC3CCCCC3)nc12,81
4,O=C(CCCSc1nc2c([nH]c3ccccc32)c(=O)n1-c1ccccc1)NC1CCCCC1,0
5,Cn1c2ccccc2c2nc(OCC(=O)NC3CCCCC3)n(-c3ccccc3)c(=O)c21,0
6,Cn1c2ccccc2c2nc(NCC(=O)NC3CCCCC3)n(-c3ccccc3)c(=O)c21,1

# Now from value to compound:
row,Activity [%],SMILES
1,0,Cn1c2ccccc2c2nc(S(=O)(=O)CC(=O)NC3CCCCC3)n(-c3ccccc3)c(=O)c21
2,1,Cn1ccc2nc(SCC(=O)NC3CCCCC3)n(-c3ccccc3)c(=O)c21
3,78,Cn1c2ccc(C#C[Si](C)(C)C)cc2c2nc(SCC(=O)NC3CCCCC3)n(-c3ccccc3)c(=O)c21
4,92,C#Cc1ccc2c(c1)c1nc(SCC(=O)NC3CCCCC3)n(-c3ccccc3)c(=O)c1n2C
5,0,O=C(CCSc1nc2c([nH]c3ccccc32)c(=O)n1-c1ccccc1)NC1CCCCC1
6,73,Cn1c2cc(Br)ccc2c2nc(SCC(=O)NC3CCCCC3)n(-c3ccccc3)c(=O)c21
7,120,Cn1c2ccc(Br)cc2c2nc(SCC(=O)NC3CCCCC3)n(-c3ccccc3)c(=O)c21
8,80,Cn1c2ccc(-c3cccc4ccccc34)cc2c2nc(SCC(=O)NC3CCCCC3)n(-c3ccccc3)c(=O)c21

# Target: T2, Toll-like receptor 4 (Homo sapiens, UniProt O00206)
# T2 sequence (O00206 whole entry): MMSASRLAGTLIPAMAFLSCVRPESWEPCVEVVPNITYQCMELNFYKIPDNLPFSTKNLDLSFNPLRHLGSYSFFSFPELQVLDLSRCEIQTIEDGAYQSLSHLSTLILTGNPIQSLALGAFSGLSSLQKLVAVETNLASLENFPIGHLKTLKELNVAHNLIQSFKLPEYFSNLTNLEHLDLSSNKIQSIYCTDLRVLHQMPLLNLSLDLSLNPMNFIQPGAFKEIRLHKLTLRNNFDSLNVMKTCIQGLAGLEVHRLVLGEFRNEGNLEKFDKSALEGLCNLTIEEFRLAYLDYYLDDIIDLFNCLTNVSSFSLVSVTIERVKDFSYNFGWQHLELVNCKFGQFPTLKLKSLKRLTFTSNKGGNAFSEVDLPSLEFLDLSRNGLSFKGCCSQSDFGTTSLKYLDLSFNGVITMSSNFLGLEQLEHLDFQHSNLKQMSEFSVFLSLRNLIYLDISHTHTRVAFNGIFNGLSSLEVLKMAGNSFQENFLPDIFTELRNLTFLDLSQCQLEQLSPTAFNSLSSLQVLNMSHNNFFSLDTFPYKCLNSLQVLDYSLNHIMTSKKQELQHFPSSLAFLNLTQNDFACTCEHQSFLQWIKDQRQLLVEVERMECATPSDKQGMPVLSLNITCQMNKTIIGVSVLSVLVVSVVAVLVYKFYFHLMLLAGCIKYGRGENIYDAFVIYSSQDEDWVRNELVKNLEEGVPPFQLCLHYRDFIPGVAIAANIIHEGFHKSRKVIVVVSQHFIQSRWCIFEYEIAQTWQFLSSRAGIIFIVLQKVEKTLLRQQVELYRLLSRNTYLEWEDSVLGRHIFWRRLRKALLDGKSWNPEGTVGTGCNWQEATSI
# Assay: Agonist activity at human TLR4 expressed in HEK293 blue cells assessed as induction of NF-kappaB activation-mediated SEAP production by measuring AUC after 20 to 24 hrs by colorimetric assay relative to N-cyclohexyl-2-(5-methyl-4-oxo-3-phenyl-4,5-dihydro-3H-pyrimido[5,4-b]indol-2-ylthio)acetamide
# Format: cell-based
# Settings: not given
row,SMILES,Activity [%]
1,Cn1c2c(c3nc(SCC(=O)NC4CCCCC4)n(-c4ccccc4)c(=O)c31)CCCC2,8
2,Cn1c2cc(C#N)ccc2c2nc(SCC(=O)NC3CCCCC3)n(-c3ccccc3)c(=O)c21,20
3,Cc1c(C)n(C)c2c(=O)n(-c3ccccc3)c(SCC(=O)NC3CCCCC3)nc12,12
4,O=C(CCCSc1nc2c([nH]c3ccccc32)c(=O)n1-c1ccccc1)NC1CCCCC1,8
5,Cn1c2ccccc2c2nc(OCC(=O)NC3CCCCC3)n(-c3ccccc3)c(=O)c21,9
6,Cn1c2ccccc2c2nc(NCC(=O)NC3CCCCC3)n(-c3ccccc3)c(=O)c21,10

# The next lines start with the values.
row,Activity [%],SMILES
1,16,Cn1c2ccccc2c2nc(S(=O)(=O)CC(=O)NC3CCCCC3)n(-c3ccccc3)c(=O)c21
2,17,Cn1ccc2nc(SCC(=O)NC3CCCCC3)n(-c3ccccc3)c(=O)c21
3,87,Cn1c2ccc(C#C[Si](C)(C)C)cc2c2nc(SCC(=O)NC3CCCCC3)n(-c3ccccc3)c(=O)c21
4,107,C#Cc1ccc2c(c1)c1nc(SCC(=O)NC3CCCCC3)n(-c3ccccc3)c(=O)c1n2C
5,7,O=C(CCSc1nc2c([nH]c3ccccc32)c(=O)n1-c1ccccc1)NC1CCCCC1
6,40,Cn1c2cc(Br)ccc2c2nc(SCC(=O)NC3CCCCC3)n(-c3ccccc3)c(=O)c21
7,159,Cn1c2ccc(Br)cc2c2nc(SCC(=O)NC3CCCCC3)n(-c3ccccc3)c(=O)c21
8,72,Cn1c2ccc(-c3cccc4ccccc34)cc2c2nc(SCC(=O)NC3CCCCC3)n(-c3ccccc3)c(=O)c21

# Target: T1, Toll-like receptor 4 (Mus musculus)
# Assay: Agonist activity at mouse TLR4 expressed in HEK293 blue cells assessed as induction of NF-kappaB activation-mediated SEAP production by measuring AUC after 20 to 24 hrs by colorimetric assay relative to N-cyclohexyl-2-(5-methyl-4-oxo-3-phenyl-4,5-dihydro-3H-pyrimido[5,4-b]indol-2-ylthio)acetamide
# Format: cell-based
# Settings: not given
row,SMILES,Activity [%]
1,Cn1c2c(c3nc(SCC(=O)NC4CCCCC4)n(-c4ccccc4)c(=O)c31)CCCC2,13
2,Cn1c2cc(C#N)ccc2c2nc(SCC(=O)NC3CCCCC3)n(-c3ccccc3)c(=O)c21,6
3,Cc1c(C)n(C)c2c(=O)n(-c3ccccc3)c(SCC(=O)NC3CCCCC3)nc12,22
4,O=C(CCCSc1nc2c([nH]c3ccccc32)c(=O)n1-c1ccccc1)NC1CCCCC1,2
5,Cn1c2ccccc2c2nc(OCC(=O)NC3CCCCC3)n(-c3ccccc3)c(=O)c21,1
6,Cn1c2ccccc2c2nc(NCC(=O)NC3CCCCC3)n(-c3ccccc3)c(=O)c21,2

# The remaining lines, values ahead:
row,Activity [%],SMILES
1,2,Cn1c2ccccc2c2nc(S(=O)(=O)CC(=O)NC3CCCCC3)n(-c3ccccc3)c(=O)c21
2,5,Cn1ccc2nc(SCC(=O)NC3CCCCC3)n(-c3ccccc3)c(=O)c21
3,85,Cn1c2ccc(C#C[Si](C)(C)C)cc2c2nc(SCC(=O)NC3CCCCC3)n(-c3ccccc3)c(=O)c21
4,92,C#Cc1ccc2c(c1)c1nc(SCC(=O)NC3CCCCC3)n(-c3ccccc3)c(=O)c1n2C
5,3,O=C(CCSc1nc2c([nH]c3ccccc32)c(=O)n1-c1ccccc1)NC1CCCCC1
6,34,Cn1c2cc(Br)ccc2c2nc(SCC(=O)NC3CCCCC3)n(-c3ccccc3)c(=O)c21
7,103,Cn1c2ccc(Br)cc2c2nc(SCC(=O)NC3CCCCC3)n(-c3ccccc3)c(=O)c21
8,38,Cn1c2ccc(-c3cccc4ccccc34)cc2c2nc(SCC(=O)NC3CCCCC3)n(-c3ccccc3)c(=O)c21

# Target: T3, Toll-like receptor 4 (Mus musculus, UniProt Q9QUK6)
# T3 sequence (Q9QUK6 whole entry): T1 sequence (whole entry)
# Assay: Agonist activity at mouse TLR4 expressed in HEK293 blue cells assessed as induction of NF-kappaB activation-mediated SEAP production after 20 to 24 hrs by colorimetric assay
# Format: cell-based
# Settings: not given
# Method in brief: (§1)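 HEK-Blue cells expressing human or mouse TLR4, 2.5 × 10⁴/well in DMEM with 10% FBS, pyruvate, glutamine and antibiotics. Graded doses from 20 mM DMSO stocks, final DMSO 0.05%. Supernatants harvested after 20–24 h; SEAP read by colorimetric substrate at 630 nm. EC50 taken as the concentration giving 50% of maximal activation. LPS 100 ng/mL served as positive control.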
row,SMILES,EC50 [µM]
1,Cn1c2c(c3nc(SCC(=O)NC4CCCCC4)n(-c4ccccc4)c(=O)c31)CCCC2,> 10
2,Cn1c2cc(C#N)ccc2c2nc(SCC(=O)NC3CCCCC3)n(-c3ccccc3)c(=O)c21,> 10
3,Cc1c(C)n(C)c2c(=O)n(-c3ccccc3)c(SCC(=O)NC3CCCCC3)nc12,> 10
4,O=C(CCCSc1nc2c([nH]c3ccccc32)c(=O)n1-c1ccccc1)NC1CCCCC1,> 10
5,Cn1c2ccccc2c2nc(OCC(=O)NC3CCCCC3)n(-c3ccccc3)c(=O)c21,> 10
6,Cn1c2ccccc2c2nc(NCC(=O)NC3CCCCC3)n(-c3ccccc3)c(=O)c21,> 10

# Other lines, results leading:
row,EC50 [µM],SMILES
1,> 10,Cn1c2ccccc2c2nc(S(=O)(=O)CC(=O)NC3CCCCC3)n(-c3ccccc3)c(=O)c21
2,> 10,Cn1ccc2nc(SCC(=O)NC3CCCCC3)n(-c3ccccc3)c(=O)c21
3,3.3,Cn1c2ccc(C#C[Si](C)(C)C)cc2c2nc(SCC(=O)NC3CCCCC3)n(-c3ccccc3)c(=O)c21
4,2.74,C#Cc1ccc2c(c1)c1nc(SCC(=O)NC3CCCCC3)n(-c3ccccc3)c(=O)c1n2C
5,> 10,O=C(CCSc1nc2c([nH]c3ccccc32)c(=O)n1-c1ccccc1)NC1CCCCC1
6,4.89,Cn1c2cc(Br)ccc2c2nc(SCC(=O)NC3CCCCC3)n(-c3ccccc3)c(=O)c21
7,2.45,Cn1c2ccc(Br)cc2c2nc(SCC(=O)NC3CCCCC3)n(-c3ccccc3)c(=O)c21
8,2.58,Cn1c2ccc(-c3cccc4ccccc34)cc2c2nc(SCC(=O)NC3CCCCC3)n(-c3ccccc3)c(=O)c21

# Target: T2, Toll-like receptor 4
# Assay: Agonist activity at human TLR4 expressed in HEK293 blue cells assessed as induction of NF-kappaB activation-mediated SEAP production after 20 to 24 hrs by colorimetric assay
# Format: cell-based
# Settings: not given
# Method in brief: as §1
row,SMILES,EC50 [µM]
1,Cn1c2c(c3nc(SCC(=O)NC4CCCCC4)n(-c4ccccc4)c(=O)c31)CCCC2,> 10
2,Cn1c2cc(C#N)ccc2c2nc(SCC(=O)NC3CCCCC3)n(-c3ccccc3)c(=O)c21,> 10
3,Cc1c(C)n(C)c2c(=O)n(-c3ccccc3)c(SCC(=O)NC3CCCCC3)nc12,> 10
4,O=C(CCCSc1nc2c([nH]c3ccccc32)c(=O)n1-c1ccccc1)NC1CCCCC1,> 10
5,Cn1c2ccccc2c2nc(OCC(=O)NC3CCCCC3)n(-c3ccccc3)c(=O)c21,> 10
6,Cn1c2ccccc2c2nc(NCC(=O)NC3CCCCC3)n(-c3ccccc3)c(=O)c21,> 10

# Further lines, results first:
row,EC50 [µM],SMILES
1,> 10,Cn1c2ccccc2c2nc(S(=O)(=O)CC(=O)NC3CCCCC3)n(-c3ccccc3)c(=O)c21
2,> 10,Cn1ccc2nc(SCC(=O)NC3CCCCC3)n(-c3ccccc3)c(=O)c21
3,> 10,Cn1c2ccc(C#C[Si](C)(C)C)cc2c2nc(SCC(=O)NC3CCCCC3)n(-c3ccccc3)c(=O)c21
4,3.27,C#Cc1ccc2c(c1)c1nc(SCC(=O)NC3CCCCC3)n(-c3ccccc3)c(=O)c1n2C
5,> 10,O=C(CCSc1nc2c([nH]c3ccccc32)c(=O)n1-c1ccccc1)NC1CCCCC1
6,> 10,Cn1c2cc(Br)ccc2c2nc(SCC(=O)NC3CCCCC3)n(-c3ccccc3)c(=O)c21
7,3.58,Cn1c2ccc(Br)cc2c2nc(SCC(=O)NC3CCCCC3)n(-c3ccccc3)c(=O)c21
8,2.12,Cn1c2ccc(-c3cccc4ccccc34)cc2c2nc(SCC(=O)NC3CCCCC3)n(-c3ccccc3)c(=O)c21
